Series [1] has as its system Homo sapiens. The series can be described thus: Half life in Ugandan children patient with uncomplicated malaria assessed as dihydroartemisin administered twice daily for 3 days as 20/120 mg tablets containing artemether-lumefantrine combination. Type of series: ADME, organism-based. The following applies: in vivo, po, 72 h. Put shortly: (§1)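 Children (5–13 y, n = 20) took AL twice daily for 3 days by weight band (20–24 kg, 2 tablets; 25–34 kg, 3; >34 kg, 4), each dose with 250 ml milk (3.3 g fat). Plasma was sampled 0–120 h after the morning last dose. AR and DHA were measured by LC-MS/MS; LR by HPLC-UV (LLOQ 25 ng/ml). Values below LLOQ were treated as missing.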

For series [2], the system named is Homo sapiens. The series can be described thus: AUC (0-infinity) in Ugandan children patient with uncomplicated malaria assessed as dihydroartemisin administered twice daily for 3 days as 20/120 mg tablets containing artemether-lumefantrine combination. It counts as ADME, organism-based, Plasma. Further details: dose 120 mg, time infinity. The note with it: in vivo, po, 72 h. Put shortly:
as §1

In series [3] the test system is Homo sapiens. The series can be described thus: Cmax in Ugandan children patient with uncomplicated malaria assessed as dihydroartemisin administered twice daily for 3 days as 20/120 mg tablets containing artemether-lumefantrine combination. Further details: dose 120 mg. Type of series: ADME, organism-based. The note with it: in vivo, po, 72 h. Put shortly: as §1

The nature of series [4]: Half life in Ugandan children patient with uncomplicated malaria administered twice daily for 3 days as 20/120 mg tablets containing artemether-lumefantrine combination. It counts as ADME, organism-based. The note with it: human, in vivo, po. Put shortly: as §1
Series [5] is described as follows: Cmax in Ugandan children patient with uncomplicated malaria administered twice daily for 3 days as 20/120 mg tablets containing artemether-lumefantrine combination. Type of series: ADME, organism-based. Further details: dose 120 mg. The following applies: human, in vivo, oral. Put shortly:
as §1

Series [6] is described as follows: AUC (0-infinity) in Ugandan children patient with uncomplicated malaria administered twice daily for 3 days as 20/120 mg tablets containing artemether-lumefantrine combination. Type of series: ADME, organism-based. More on the design: dose 120 mg, time infinity. The following applies: human, plasma, po. Summed up: as §1
For series [7], the system named is Homo sapiens. As to the kind of experiment: Half life in Ugandan children patient with uncomplicated malaria assessed as dihydroartemisinin level at 4 mg/kg, perorally bid for 3 days co-administered with amodiaquine at 10 mg/kg, perorally qd on first 2 days and then 5 mg/kg, perorally on third day. It counts as ADME, organism-based. The note with it: in vivo, po. Summed up:
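Ugandan children aged 5–13 y (n = 21) were dosed with food and fat. Venous blood (3 ml) was drawn before the last dose and at 2, 4, 8, 24 and 120 h after it. Samples were iced, cold-centrifuged within 30 min, and the plasma was stored at −80°C. DHA was assayed by SPE LC-MS/MS in positive ion mode. λz came from terminal regression, usually the last three points. Values are geometric means (90% CIs).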

Series [8] concerns Homo sapiens. The series can be described thus: AUC (0-infinity) in Ugandan children patient with uncomplicated malaria assessed as dihydroartemisinin level at 4 mg/kg, perorally […] co-administered with amodiaquine at 10 mg/kg, perorally qd on first 2 days and then 5 mg/kg, perorally on third day. It counts as ADME, organism-based, Plasma. More on the design: dose 4 mg/kg, time infinity, route oral. The note with it: in vivo, po. Summed up:
(§2)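 Ugandan children aged 5–13 y with uncomplicated malaria (n = 21) were dosed once daily for 3 days, with food and fat. Venous plasma was sampled before the last dose and 2, 4, 8, 24 and 120 h after it, cold-centrifuged and stored at −80°C. AS and DHA were measured by solid-phase extraction LC-MS/MS (positive ion mode). AUC0-∞ used the linear up-log down trapezoidal rule; Cmax was observed.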

In series [9] the test system is Homo sapiens. As to the kind of experiment: Cmax in Ugandan children patient with uncomplicated malaria assessed as dihydroartemisinin level at 4 mg/kg, perorally […] for 3 days co-administered with amodiaquine at 10 mg/kg, perorally qd on first 2 days and then 5 mg/kg, perorally on third day. It counts as ADME, organism-based. More on the design: dose 4 mg/kg, route oral. The note with it: in vivo, po. Put shortly: as §2

The nature of series [10]: AUC (0-infinity) in Ugandan children patient with uncomplicated malaria at 4 mg/kg, perorally […] for 3 days co-administered with amodiaquine at 10 mg/kg, perorally qd on first 2 days and then 5 mg/kg, perorally on third day. Type of series: ADME, organism-based. The note with it: human, plasma, po. More on the design: dose 4 mg/kg, route oral, time infinity. Summed up:
as §2

Series [11] is described as follows: Cmax in Ugandan children patient with uncomplicated malaria at 4 mg/kg, perorally […] for 3 days co-administered with amodiaquine at 10 mg/kg, perorally qd on first 2 days and then 5 mg/kg, perorally on third day. It counts as ADME, organism-based. Further details: dose 4 mg/kg, route oral. The following applies: human, in vivo, po. Summed up: as §2
A short description of series [12]: AUC (0-infinity) in healthy human adult at 600 mg administered as single dose. The following applies: plasma. More on the design: dose 600 mg, time infinity. Type of series: ADME, organism-based.
Series [13] relates to Homo sapiens. As to the kind of experiment: AUC (0-infinity) in Ugandan children patient with uncomplicated malaria assessed as desethylamodiaquine level at 10 mg/kg, perorally qd on first 2 days and then 5 mg/kg, perorally on third day co-administered with artesunate at 4 mg/kg, perorally bid for 3 days. More on the design: dose 10 mg/kg, time infinity, route oral. The note with it: in vivo, po. Type of series: ADME, organism-based, Plasma. Put shortly: (§3)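 Oral AQ-AS was given for 3 days with food and fat to Ugandan children aged 5–13 y (n = 21). Venous blood was drawn pre-last dose and at 2, 4, 8, 24 and 120 h after it. For AQ-DEAQ, plasma was cold-centrifuged at 3,000 × g for 15 min and stored at −80°C. AUC0-∞ used trapezoids plus Clast/λz, with λz usually from the last three points.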

Series [14] relates to Homo sapiens. As to the kind of experiment: AUC (0-120 hrs) in Ugandan children patient with uncomplicated malaria assessed as desethylamodiaquine level at 10 mg/kg, perorally qd on first 2 days and then 5 mg/kg, perorally on third day co-administered with artesunate at 4 mg/kg, perorally bid for 3 days. Type of series: ADME, organism-based, Plasma. The note with it: in vivo, po. Further details: dose 10 mg/kg, time < 120 hr, route oral.

Series [15] concerns Homo sapiens. As to the kind of experiment: Cmax in Ugandan children patient with uncomplicated malaria assessed as desethylamodiaquine level at 10 mg/kg, perorally qd on first 2 days and then 5 mg/kg, perorally on third day co-administered with artesunate at 4 mg/kg, perorally bid for 3 days. Type of series: ADME, organism-based. Further details: dose 10 mg/kg, route oral. The following applies: in vivo, po. Put shortly:
as §3

Series [16] can be described thus: Half life in Ugandan children patient with uncomplicated malaria at 10 mg/kg, perorally qd on first 2 days and then 5 mg/kg, perorally on third day co-administered with artesunate at 4 mg/kg, perorally bid for 3 days. It counts as ADME, organism-based. The note with it: human, in vivo, po. Put shortly:
as §3

Series [17] can be described thus: AUC (0-infinity) in Ugandan children patient with uncomplicated malaria at 10 mg/kg, perorally qd on first 2 days and then 5 mg/kg, perorally on third day co-administered with artesunate at 4 mg/kg, perorally bid for 3 days. Type of series: ADME, organism-based. Further details: dose 10 mg/kg, time infinity, route oral. The following applies: human, plasma, po. Summed up:
as §3

Series [18] is described as follows: AUC (0-8 hrs) in Ugandan children patient with uncomplicated malaria at 10 mg/kg, perorally qd on first 2 days and then 5 mg/kg, perorally on third day co-administered with artesunate at 4 mg/kg, perorally bid for 3 days. Type of series: ADME, organism-based. Further details: dose 10 mg/kg, time < 8 hr, route oral. The note with it: human, plasma, po.
Series [19] is described as follows: Cmax in Ugandan children patient with uncomplicated malaria at 10 mg/kg, perorally qd on first 2 days and then 5 mg/kg, perorally on third day co-administered with artesunate at 4 mg/kg, perorally bid for 3 days. It counts as ADME, organism-based. More on the design: dose 10 mg/kg, route oral. The note with it: human, in vivo, po. Put shortly:
as §3

The subject of series [20] is Homo sapiens. The series can be described thus: Half life in Ugandan children patient with uncomplicated malaria assessed as desethylamodiaquine level at 10 mg/kg, perorally qd on first 2 days and then 5 mg/kg, perorally on third day co-administered with artesunate at 4 mg/kg, perorallybid for 3 days. The note with it: in vivo, po. Type of series: ADME, organism-based. Put shortly:
as §3

Series [21] has as its system Homo sapiens. As to the kind of experiment: AUC (0-infinity) in healthy human adult assessed as desethylamodiaquine level at 600 mg administered as single dose. It counts as ADME, organism-based, Plasma. Further details: dose 600 mg, time infinity. The following applies: in vivo.
Series [22] has as its system Homo sapiens. The series can be described thus: Plasma concentration in Nigerian human adult malaria patient assessed as desethylamodiaquine level at 25 mg/kg measured on seventh day post dose. The following applies: in vivo.
Series [23] concerns Homo sapiens. The series can be described thus: Plasma concentration in Gabonian malarial children aged 6 months to 10 years assessed as desethylamodiaquine level at 30 mg/kg measured on third day post dose. The following applies: in vivo.

Consider 4 compounds from ChEMBL document CHEMBL1212751, “Pharmacokinetics of artemether-lumefantrine and artesunate-amodiaquine in children in Kampala, Uganda” (Antimicrob Agents Chemother, 2010).

One may read the AUC as concentration integrated over time. The Cmax is the highest concentration seen after dosing. The term half-life denotes how long it takes for the measured level to halve. For orientation: AUC(0-inf) means total exposure, with the tail of the curve extrapolated. Consider `CO[C@H]1O[C@@H]2O[C@@]3(C)CC[C@H]4[C@H](C)CC[C@@H]([C@H]1C)[C@@]24OO3` [ARTEMETHER], for which the t1/2 with Homo sapiens [1] was determined as 1.9 h. Besides, in the series with Homo sapiens [2], the AUC was 382 ng·h/mL. The Cmax with Homo sapiens [3] was found to be 119 ng/mL; in series [5], 34 ng/mL. Further, the half-life in series [4] was 3.9 h. Also, in [6], the AUC(0-inf) is 168 ng·h/mL.

Take `CCCCN(CCCC)CC(O)c1cc(Cl)cc2c1-c1ccc(Cl)cc1/C2=C/c1ccc(Cl)cc1` (stereo unspecified) [LUMEFANTRINE]: the half-life in [4] is 32.7 h. Besides, the Cmax in series [5] came to 6760 ng/mL. For the same compound, the AUC(0-inf) in series [6] is 210000 ng·h/mL.

Take `C[C@H]1[C@H](OC(=O)CCC(=O)O)O[C@@H]2O[C@@]3(C)CC[C@H]4[C@H](C)CC[C@@H]1[C@@]24OO3` [ARTESUNATE]: the t1/2 in the series with Homo sapiens [7] turned out to be 1.3 h. Further, the AUC with Homo sapiens [8] is 1404 ng·h/mL. The figures for the Cmax (with Homo sapiens [9]; in series [11]) were 473 ng/mL and 51.3 ng/mL, respectively. The AUC(0-inf) in [10] was 113 ng·h/mL.

With `CCN(CC)Cc1cc(Nc2ccnc3cc(Cl)ccc23)ccc1O.Cl`, the AUC(0-inf) came to 154 ng·h/mL in series [12] and 39.3 ng·h/mL in [17]. Further, the results for the AUC in the series on Homo sapiens [13], in the series with Homo sapiens [14] and in the series on Homo sapiens [21] were 14770 ng·h/mL, 11242 ng·h/mL and 8437 ng·h/mL, respectively. Also, the results for the highest concentration (Cmax) (in the series on Homo sapiens [15]; in series [19]) were 235 ng/mL and 5.2 ng/mL, respectively. Further, in series [16], the half-life is 3.3 h. Besides, the AUC at 8 h in [18] amounted to 28.9 ng·h/mL. Besides, in the series with Homo sapiens [20], the t1/2 was determined as 60 h. Moreover, the figures for the Concentration in the series on Homo sapiens [22] and with Homo sapiens [23] were 62 ng/mL and 149 ng/mL, respectively.
